Screening data as filed in PubChem BioAssay.
HMGR II inh = blocks class II HMG-CoA reductase of Enterococcus faecalis | purified E. faecalis HMGR, NADPH absorbance 340 nm kinetic | inhibition, % at 10 µM | 0.41% of 190,000 active | AID 1066;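 active = inhibition above a set limit, the median over all tested compounds plus 3 SD, cut at about 9.5% in these data; inconclusive = no clear call, values can overlap the other calls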;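 note: enzyme runs in reverse so mevalonate oxidation gives rising NADPH absorbance; 0% = complete reaction with DMSO and 100% = background rate lacking mevalonate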
HSV replic up = HSV replication enhancement; HSV replication augmentation in cells, fold increase; maximum fold increase; 0.005% of 220,000 active; AID 1956; in the data active = maximum fold increase above about 1.5; inconclusive = no clear call, values can overlap the other calls; tested in PC3 cells
ABCB1 inh = blocks JC-1 efflux by human ABCB1 transporter; P08183; 0.067% of 190,000 active; CCRF-Adr cells, flow cytometry; inhibition, % at 6.6 µM; in the data active = inhibition above about 40%;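 note: 0% = vehicle and 100% = reference inhibitor; higher value means more JC-1 retained so stronger ABCB1 efflux block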
ABCG2 inh = inhibitors of human ABCG2 transporter, ABCB1 counter-screen; AID 1325; inhibition, % at 6.6 µM; 0.1% of 190,000 active; Q9UNQ0; IgMXP3 cells, JC-1 efflux, flow cytometry;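 active = inhibition above 80%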;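 note: 0% = DMSO and 100% = nicardipine control wells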
Target sequence (Q9UNQ0 whole entry, looked up): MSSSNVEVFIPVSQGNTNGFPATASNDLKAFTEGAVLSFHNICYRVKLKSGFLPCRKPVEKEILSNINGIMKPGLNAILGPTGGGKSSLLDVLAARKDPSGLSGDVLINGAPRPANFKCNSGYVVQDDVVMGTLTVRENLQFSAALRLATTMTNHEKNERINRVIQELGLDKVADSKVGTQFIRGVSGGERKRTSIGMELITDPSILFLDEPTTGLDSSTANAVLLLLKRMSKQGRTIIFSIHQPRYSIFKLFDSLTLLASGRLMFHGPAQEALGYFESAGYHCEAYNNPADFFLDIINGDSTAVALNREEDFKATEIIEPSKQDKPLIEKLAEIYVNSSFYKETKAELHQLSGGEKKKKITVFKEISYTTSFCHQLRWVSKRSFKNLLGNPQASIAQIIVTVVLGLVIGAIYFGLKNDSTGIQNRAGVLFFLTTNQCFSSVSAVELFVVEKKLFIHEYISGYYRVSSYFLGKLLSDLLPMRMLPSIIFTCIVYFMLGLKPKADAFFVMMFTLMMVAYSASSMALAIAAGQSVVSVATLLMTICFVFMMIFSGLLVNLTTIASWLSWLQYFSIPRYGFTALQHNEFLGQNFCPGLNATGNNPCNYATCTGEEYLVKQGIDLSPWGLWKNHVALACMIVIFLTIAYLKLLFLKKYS
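Test system: IgMXP3 (ABCG2) plus far-red-tagged CCRF-Adr (ABCB1) cells / Amount: 3 million cells/mL in well / Reagent: JC-1 transporter substrate / Timing: 10 min compound exposure, 25 °C / Signal: flow cytometry, 530 nm JC-1 signal / Read-out: percent efflux inhibition, scaled nicardipine 100% to DMSO 0% / Benchmarks: nicardipine as high control, DMSO as low control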
The depositor's hits bear a star; i = inactive; ? = inconclusive; . = not tested or not shown; + = active, no number; ! = not active in a repeat. Compounds with a hit are over-represented: about 0.49% of the library has one in this group of screens.

SMILES	HMGR II inh	HSV replic up	ABCB1 inh	ABCG2 inh
CSC(=S)N/N=C(\C)c1ccccc1	-3.5	i	-0.1	0.8
COC(=O)[C@@]1(Cc2ccc(OC)cc2)[C@H]2c3cc(C(=O)N4CCCC4)n(CCSCCO)c3C[C@H]2CN1C(=O)c1ccccc1	-4.7	i	2.1	10.1
COC(=O)c1ccc(C(C(=O)NC2CCCCC2)N(C(=O)Cc2cccs2)C2CC2)cc1 (centres undefined)	-7.3	i	2.0	4.1
COC(=O)c1ccc(OCCCCN2CC(C)OC(C)C2)cc1 (centres undefined)	3.5	i	0.6	1.9
CCc1nc(N)nc(N)c1-c1ccc(Cl)cc1	15.4*	i	-0.1	-0.1
C=CCSc1nnc(-c2ccc([N+](=O)[O-])cc2)o1	-3.9	i	0.4	9.3
COc1cc(OC)cc(C(=O)NC(C(=O)O)C23CC4CC(CC(C4)C2)C3)c1 (centres undefined)	13.9*	i	1.5	3.6
Cc1ccc(CNC(=O)CNS(=O)(=O)c2ccc3nc(C)sc3c2)cc1	-6.2	i	-0.1	1.8
O=C(/C=C/c1cccs1)c1ccc(NC(=O)c2ccccc2F)cc1	17.7*	i	0.8	8.6
Cc1ccc(SCCNC(=O)c2ccc(CN3CCOCC3)cc2)cc1	-1.3	i	0.0	6.9
Cc1ncc([N+](=O)[O-])n1CC(C)O (centres undefined)	15.6*!	i	0.0	0.1
O=C(O)c1ccc(COc2ccccc2/C=C2\NC(=O)N(Cc3ccc(F)cc3)C2=O)cc1	10.9*	i	-0.6	-1.2
Cc1c(NS(=O)(=O)c2ccc3c(c2)n(C)c(=O)n3C)c(=O)n(-c2ccccc2)n1C	1.2	i	0.8	5.9
CCOc1ccccc1NC(=O)Cn1nnc(C(=O)NCc2ccco2)c1N	1.3	.	0.0	1.9
Cc1ccc(C(=O)Nc2ncc(C)s2)o1	-8.3	i	-0.7	23.0
CCc1ccc2nc(NC(=O)c3ccc(N4C(=O)CCC4=O)cc3)sc2c1	.	i	.	.
O=C(NCC(c1ccco1)N1CCCC1)c1ccccc1F (centres undefined)	-4.6	i	-0.2	-1.4
CC(C)CN1CCN(Cc2ccc(CN3CCCCC3)s2)CC1CCO (centres undefined)	-0.5	i	-0.4	-0.4
c1ccc2[nH]c(CN3CCOCC3)nc2c1	1.7	i	0.1	0.1
O=C(/C=C/Nc1ccc(Oc2ccccc2)cc1)c1ccco1	1.3	i	0.8	7.2
O=C(O)CCCCCCC1C(=O)NC(=O)N1CCC(O)C1CCCCC1 (centres undefined)	16.6*	i	-1.8	-4.4
O=C(N/N=C/C(Cl)=C/c1ccccc1)c1cnccn1	14.3*	i	0.1	6.2
CC(/C=N\Nc1nnc2c(n1)[nH]c1c(C)cccc12)=C\c1ccco1	13.1*	i	0.0	0.6
COc1ccc(NC(=O)N2CCN(c3nc(-c4cccc(OC)c4)cs3)CC2)cc1	-0.7	i	2.8	59.9
CC1CCCC(NC(=O)CN(C)S(=O)(=O)c2cnc[nH]2)C1C (centres undefined)	13.5*	i	0.1	3.8
SMILES	HMGR II inh	HSV replic up	ABCB1 inh	ABCG2 inh
Cc1cccc(C2Nc3ccccc3C(=O)N2c2ccc(F)cc2)n1 (centres undefined)	9.8*	i	0.2	1.9
O=C1S/C(=C\c2ccc(N3CCOCC3)o2)C(=O)N1Cc1ccc(F)cc1	-2.4	i	7.7	106.7*
Cc1cc(NC(=O)CSc2nnc(-c3ccncc3)n2C)n(-c2ccccc2)n1	.	i	.	.
COc1ccc(-c2nc3ccccc3c(=O)n2CCOc2ccccc2C)cc1	-1.3	i	0.2	-2.0
CC(Sc1nncn1C)C(=O)NCc1ccc2c(c1)OCO2 (centres undefined)	1.1	i	-0.5	0.0
CC(C)COC(=O)Nc1nnc(SCCOc2ccccc2)s1	13.3*	i	0.0	2.6
CN(C)C(CNC(=O)CCOc1ccccc1)c1ccco1 (centres undefined)	21.2*	i	1.1	4.5
CN(C)c1nc(OCCOC(=O)COc2ccc(Cl)cc2Cl)nc(N(C)C)n1	-1.5	i	2.1	24.6
Cc1cccc2[nH]c(SCC(=O)N3CCOCC3)nc12	11.4*	i	0.2	0.3
Cc1nc2c(o1)CCc1ccccc1C2N1CCN(C)CC1 (centres undefined)	9.5*!	i	0.6	2.7
COC(=O)C(NC(=O)c1cccnc1Cl)C(C)C (centres undefined)	.	i	.	.
COc1ccc(NS(=O)(=O)c2ccc3c(c2)NC(=O)CO3)cc1	-8.8	i	-0.1	-1.4
Cc1nc(=S)c2ccccc2[nH]1	14.9*	i	-0.1	0.7
COc1ccc(-n2nnc3c(=O)n(CC(=O)Nc4cc(C)on4)cnc32)cc1OC	4.6	i	0.0	2.1
O=C(CSCc1ccc(Cl)cc1)Nc1ccc(S(=O)(=O)N2CCOCC2)cc1	1.6	i	0.7	4.0
O=C(O)c1cccc(-n2cccc2/C=C2/NC(=O)N(c3ccc(Cl)cc3)C2=O)c1	10.1*	i	-1.1	-1.7
CCS(=O)(=O)CCn1c([N+](=O)[O-])cnc1C	13.6*	i	-0.3	-1.2
Cc1cc(NC(=O)CCC(=O)N(CC(=O)NC2CCCC2)c2ccccc2)no1	10.2*	i	0.0	0.0
O=C1c2cccc(OCC(=O)N3CCCc4ccccc43)c2CCN1Cc1cccnc1	-1.1	i	5.9	24.7
N#Cc1c2c(c(-c3ccccc3Cl)[nH]c1=S)CCCC2	24.1*	i	-2.2	-3.7
Cc1ccc(CNC(=O)c2ccc(CN3CCOCC3)cc2)cc1	11.4*	i	0.1	3.5
CSc1ccccc1C(=O)NCC(c1ccco1)N1CCCCC1 (centres undefined)	11.7*	i	-2.2	-1.0
CC1(c2nnc(-c3ccc(F)cc3)o2)CC(c2ccccc2)=NO1 (centres undefined)	.	i	.	.
Cc1ccc(NC(=O)N2CCCC2C(=O)Nc2ccc(-n3cnnn3)c(C)c2)cc1 (centres undefined)	9.7*	i	0.8	7.1
CCOC(=O)CSc1nc2cc(C)ccc2cc1C#N	-1.1	i	0.3	4.8
SMILES	HMGR II inh	HSV replic up	ABCB1 inh	ABCG2 inh
O=C(N/N=C/c1ccccc1C(=O)O)c1cc(-c2ccc3c4c(cccc24)CC3)n[nH]1	12.7*	i	-0.1	-0.1
Cc1ccccc1NC(=O)Cn1nnc(S(=O)(=O)c2ccc(C(C)(C)C)cc2)c1N	18.2*	.	-1.3	-1.4
COc1ccc(CCNC(=O)CSc2nncn2N)cc1OC	-0.3	i	0.4	1.3
Cc1c(NS(=O)(=O)c2ccc3c(c2)Cc2ccccc2-3)c(=O)n(-c2ccccc2)n1C	13.6*	i	0.3	0.4
Cc1nnc(SCc2ccccc2Cl)n1CC1CCCO1 (centres undefined)	16.1*	i	0.0	0.1
CCCCOC(=O)Nc1ccc(N(C)C)cc1	-0.2	i	-0.8	-5.5
COc1ccc(/C=N/n2cncn2)cc1Cn1nc(C)c([N+](=O)[O-])c1C	.	i	.	.
